Experimental data as given in ChEMBL document CHEMBL4118238, “Facilely accessible quinoline derivatives as potent antibacterial agents” (Bioorg Med Chem, 2018).
Values after ≈ are worked out from the molar mass of the structure shown. Active and inactive are the calls of the source. The calls are words filed in the database; no cut-off is given here.

Key:
[1] = tested on: Staphylococcus aureus; experiment: Antibacterial activity against methicillin-resistant Staphylococcus aureus ATCC 33591 by CLSI M11-A7 protocol based method; format: functional
How it was run: (§1)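 Broth MIC by a previously described standard protocol; MIC is the lowest concentration giving complete growth inhibition. Compounds were dosed from DMSO stocks with final DMSO below 0.5%. Each experiment was repeated at least three times in duplicate.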

[2] = tested on: Staphylococcus epidermidis; experiment: Antibacterial activity against methicillin resistant Staphylococcus epidermidis RP62A by CLSI M11-A7 protocol based method; format: functional; how it was run: as §1
[3] = tested on: Enterococcus faecalis; experiment: Antibacterial activity against vancomycin resistant Enterococcus faecalis ATCC 700802 by CLSI M11-A7 protocol based method; format: functional; how it was run: as §1
[4] = tested on: Clostridioides difficile; experiment: Antibacterial activity against Clostridium difficile UK6 by CLSI M11-A7 protocol based method; format: functional
How it was run: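 C. difficile UK6 MICs followed CLSI media and methods for anaerobe susceptibility testing. MIC was taken as the lowest concentration giving complete growth inhibition. DMSO stocks were used, with final DMSO below 0.5%. Runs were repeated at least three times, in duplicate each time.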

[5] = tested on: HepG2; experiment: Cytotoxicity against human HepG2 cells assessed as reduction in cell viability after 24 hrs by MTT assay; format: cell-based; settings: HepG2, 24 h
How it was run: (§2)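 Cells were grown in DMEM with 10% FBS and 1% penicillin/streptomycin at 37°C, 5% CO2, then seeded at 10^4 cells/well overnight. They were exposed to 128 to 0.125 µg/ml compound, or 1% DMSO control, for 24 h at 37°C. MTT was added for 4 h, formazan dissolved in DMSO for 15 min, and A540 read. IC50 was relative to control-treated cells, in three replicates.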

[6] = tested on: HEK-293T; experiment: Cytotoxicity against HEK293T cells assessed as reduction in cell viability after 24 hrs by MTT assay; format: cell-based; settings: Homo sapiens; how it was run: as §2
[7] = Selectivity index, ratio of IC50 for human HepG2 cells to MIC for Clostridium difficile UK6; format: toxicity; settings: read-out: Selectivity Index
[8] = Selectivity index, ratio of IC50 for HEK293 cells to MIC for Clostridium difficile UK6; format: toxicity; settings: human, read-out: Selectivity Index
[9] = tested on: Clostridioides difficile; experiment: Antibacterial activity against Clostridium difficile UK6 infected in C57BL/6 mouse assessed as increase in mouse survival at 50 mg/kg, po bid via gavage for 5 days starting from 4 hrs post challenge measured from day 3 to 5 during compound dosing relative to control; format: functional
How it was run: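 Female C57BL/6 mice (6 weeks) received a six-antibiotic cocktail in drinking water for 5 days, then autoclaved water for 2 days and clindamycin 10 mg/kg ip on day −1. On day 0 they were challenged by gavage with 10^6 CFU UK6 spores. Compound was given by gavage at 50 mg/kg 4 h post-challenge, then twice daily from day 1 for five days. Survival was monitored daily versus an untreated infected group (n=10 per group).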

[10] = tested on: Clostridioides difficile; experiment: Antibacterial activity against Clostridium difficile UK6 infected in C57BL/6 mouse assessed as decrease in bacterial count in feces at 50 mg/kg, po bid via gavage for 5 days starting from 4 hrs post challenge by serial dilution method relative to control; format: functional; design: scale not given: the % may be the effect or the level left
How it was run: (§3)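 Female 6-week C57BL/6 mice (n=10 per group) got an antibiotic cocktail in drinking water for 5 days and autoclaved water for 2 days. Clindamycin 10 mg/kg ip followed one day before gavage of 10^6 CFU UK6 spores. Dosing was 50 mg/kg by gavage at 4 h, then twice daily for five days. Feces from days 1, 3 and 5 were ethanol-shocked, serially diluted and plated anaerobically 48 h. Counts are CFU/g, triplicate plates.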

[11] = tested on: Clostridioides difficile; experiment: Antibacterial activity against Clostridium difficile UK6 infected in C57BL/6 mouse assessed as decrease in diarrhea at 50 mg/kg, po bid via gavage for 5 days starting from 4 hrs post challenge measured daily during compound dosing; format: functional, organism-based
How it was run: (§4)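 Female 6-week C57BL/6 mice (n=10 per group) were antibiotic-pretreated, given clindamycin, then gavaged with 10^6 CFU UK6 spores. Compound was given at 50 mg/kg by gavage at 4 h post-challenge, then twice daily for five days. Mice were checked daily for five days. Percent diarrhea is mice with diarrhea divided by mice in the group, compared by Pearson chi-square.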

[12] = tested on: Clostridioides difficile; experiment: Antibacterial activity against Clostridium difficile UK6 infected in C57BL/6 mouse assessed as decrease in diarrhea at 50 mg/kg, po bid via gavage for 5 days starting from 4 hrs post challenge measured after 2 days relative to control; format: functional; design: scale not given: the % may be the effect or the level left; how it was run: as §4
[13] = tested on: Clostridioides difficile; experiment: Antibacterial activity against Clostridium difficile UK6 infected in C57BL/6 mouse assessed as decrease in bacterial count in feces at 50 mg/kg, po bid via gavage for 5 days starting from 4 hrs post challenge measured after 5 days by serial dilution method relative to control; format: functional; how it was run: as §3
[14] = tested on: Mus musculus; experiment: Toxicity in C57BL/6 mouse assessed as diarrhea at 50 mg/kg, po bid via gavage for 5 days starting from 4 hrs post challenge measured; format: organism-based; settings: in vivo
How it was run: (§5)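 Uninfected female 6-week C57BL/6 mice (n=5) received 50 mg/kg by gavage on the infected group's schedule: at 4 h, then twice daily for five days. They were monitored daily for five days for weight change, survival, diarrhea and other disease signs.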

[15] = tested on: Mus musculus; experiment: Toxicity in C57BL/6 mouse assessed as development of Clostridium difficile infection symptoms at 50 mg/kg, po bid via gavage for 5 days starting from 4 hrs post challenge measured; format: organism-based; settings: in vivo; how it was run: as §5

SMILES: COc1cc2nccc(Nc3ccc(F)c(Cl)c3)c2cc1OCc1ccc(C(C)C)cc1
- MIC [1]: 1.5 µg/mL (≈ 3.33 µM)
- MIC [2]: 6 µg/mL (≈ 13.3 µM)
- MIC [3]: 3 µg/mL (≈ 6.65 µM)
- MIC [4]: 1 µg/mL (≈ 2.22 µM)
- IC50 [5]: 148 µM
- IC50 [6]: 146 µM
- selectivity ratio [7]: > 60
- selectivity ratio [8]: > 60
- Activity [9]: 20%
- Activity [10]: >80%
- Activity [11]: Active
- Activity [12]: 32%
- fold change (FC) [13]: 14
- Activity [14]: Non-Toxic
- Activity [15]: Non-Toxic

SMILES: CCCCCCCCCC(=O)N[C@@H](Cc1c[nH]c2ccccc12)C(=O)N[C@@H](CC(N)=O)C(=O)N[C@@H](CC(=O)O)C(=O)N[C@@H]1C(=O)NCC(=O)N[C@@H](CCCN)C(=O)N[C@@H](CC(=O)O)C(=O)N[C@H](C)C(=O)N[C@@H](CC(=O)O)C(=O)NCC(=O)N[C@H](CO)C(=O)N[C@@H]([C@H](C)CC(=O)O)C(=O)N[C@@H](CC(=O)c2ccccc2N)C(=O)O[C@@H]1C [DAPTOMYCIN]
- MIC [1]: 0.5 µg/mL (≈ 0.309 µM)
- MIC [2]: 0.5 µg/mL (≈ 0.309 µM)
- MIC [3]: 1 µg/mL (≈ 0.617 µM)

SMILES: COc1cc2nccc(Nc3cccc(C(F)(F)F)c3)c2cc1OCc1ccc(C(F)(F)F)cc1
- MIC [1]: 3 µg/mL (≈ 6.09 µM)
- MIC [2]: 6 µg/mL (≈ 12.2 µM)
- MIC [3]: 3 µg/mL (≈ 6.09 µM)
- MIC [4]: 4 µg/mL (≈ 8.12 µM)

SMILES: COc1cc2nccc(Nc3ccc(F)c(Cl)c3)c2cc1OCc1ccc(C(F)(F)F)cc1
- MIC [1]: 1.5 µg/mL (≈ 3.15 µM)
- MIC [2]: 3 µg/mL (≈ 6.29 µM)
- MIC [3]: 1.5 µg/mL (≈ 3.15 µM)
- MIC [4]: 4 µg/mL (≈ 8.39 µM)

SMILES: COc1cc2nccc(Nc3ccc(C(F)(F)F)cc3)c2cc1OCc1ccc(C(F)(F)F)cc1
- MIC [1]: 0.75 µg/mL (≈ 1.52 µM)
- MIC [2]: 3 µg/mL (≈ 6.09 µM)
- MIC [3]: 0.75 µg/mL (≈ 1.52 µM)
- MIC [4]: 2 µg/mL (≈ 4.06 µM)
- IC50 [5]: 70.7 µM
- IC50 [6]: 58.1 µM
- selectivity ratio [7]: 15
- selectivity ratio [8]: 15

SMILES: CN[C@H](CC(C)C)C(=O)N[C@H]1C(=O)N[C@@H](CC(N)=O)C(=O)N[C@H]2C(=O)N[C@H]3C(=O)N[C@H](C(=O)N[C@H](C(=O)O)c4cc(O)cc(O)c4-c4cc3ccc4O)[C@H](O)c3ccc(c(Cl)c3)Oc3cc2cc(c3O[C@@H]2O[C@H](CO)[C@@H](O)[C@H](O)[C@H]2O[C@H]2C[C@](C)(N)[C@H](O)[C@H](C)O2)Oc2ccc(cc2Cl)[C@H]1O [VANCOMYCIN]
- MIC [4]: 0.5 µg/mL (≈ 0.345 µM)

SMILES: COc1cc2nccc(Nc3ccc(F)c(Cl)c3)c2cc1OCc1ccccc1C
- MIC [1]: 1.5 µg/mL (≈ 3.55 µM)
- MIC [2]: 3 µg/mL (≈ 7.09 µM)
- MIC [3]: 1.5 µg/mL (≈ 3.55 µM)
- MIC [4]: 8 µg/mL (≈ 18.9 µM)

SMILES: COc1cc2nccc(Nc3ccc(C)cc3)c2cc1OCc1ccc(C(F)(F)F)cc1
- MIC [1]: 3 µg/mL (≈ 6.84 µM)
- MIC [2]: 3 µg/mL (≈ 6.84 µM)
- MIC [3]: 3 µg/mL (≈ 6.84 µM)
- MIC [4]: 4 µg/mL (≈ 9.12 µM)

SMILES: COc1cc2nccc(Nc3ccc(C)cc3)c2cc1OCc1ccc(C)cc1
- MIC [1]: 12 µg/mL (≈ 31.2 µM)
- MIC [4]: > 16 µg/mL

SMILES: COc1cc2nccc(Nc3ccc(F)c(Cl)c3)c2cc1OCCOc1ccccc1
- MIC [1]: 3 µg/mL (≈ 6.84 µM)
- MIC [2]: 3 µg/mL (≈ 6.84 µM)
- MIC [3]: 3 µg/mL (≈ 6.84 µM)
- MIC [4]: 4 µg/mL (≈ 9.11 µM)
